Screens as filed in PubChem BioAssay.
A selection: hits, their analogues and other compounds. The true share with any hit is near 3.5%.
MrgX1 ag: agonists of human MrgX1 receptor, primary screen, HEK293 cells, Fluo-4 calcium flux. 0.44% of 310,000 active. Fluo-4 calcium fluorescence, agonist mode; hits give high values. B-score at 10 µM;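 active means calcium response B-score plate-corrected fluorescence ratio at least 3 library SD, with starting fluorescence B-score inside 5 SD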
Target sequence (Q96LB2 whole entry, looked up): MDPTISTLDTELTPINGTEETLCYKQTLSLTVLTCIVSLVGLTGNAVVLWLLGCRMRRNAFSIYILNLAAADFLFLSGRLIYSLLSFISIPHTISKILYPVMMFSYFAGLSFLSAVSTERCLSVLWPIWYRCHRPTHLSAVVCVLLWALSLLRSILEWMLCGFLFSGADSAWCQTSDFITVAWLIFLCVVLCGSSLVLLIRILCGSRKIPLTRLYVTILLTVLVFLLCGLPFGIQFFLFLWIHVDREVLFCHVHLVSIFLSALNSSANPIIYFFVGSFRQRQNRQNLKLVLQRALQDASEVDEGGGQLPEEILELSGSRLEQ
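System – MrgX1-expressing HEK293 cells · Incubation – cells plated overnight, dye loaded 0.5 h 37 °C, 0.5 h room temperature · Technique – kinetic Fluo-4 NW fluorescence of intracellular calcium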
MrgX1 antagonist: antagonists of human MrgX1 receptor, primary screen, HEK293 cells, Fluo-4 calcium flux | Mas-related G-protein coupled receptor member X1 (Homo sapiens), Q96LB2 | 1.3% of 310,000 active | B-score at 10 µM | BAM8-22 antagonism; hits give low values | AID 588676, 2011;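 active means calcium-response B-score plate-corrected more than 3 library SD below zero, starting fluorescence within 5 deviations, no agonist response on first addition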;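 further: peak minus trough fluorescence over baseline after final BAM8-22 challenge near maximal dose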
MrgX1 PAM: positive allosteric modulators of MrgX1, primary screen, HEK293 cells, Fluo-4 calcium flux; FDSS; hits give high values; B-score at 10 µM; 0.63% of 310,000 active;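 active means plate-corrected calcium response at least 3 library SD above typical, normal starting fluorescence, not activating the receptor alone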;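 further: compound read alongside a low EC10 to EC30 dose of BAM8-22 agonist; peak minus trough fluorescence over baseline measured at the second addition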
RGS4 inh: RGS4 inhibitors, primary screen, cell-based, HEK293 M3R inducible RGS4, calcium flux. Regulator of G-protein signaling 4 (Homo sapiens), P49798. Fluo-4 calcium flux; hits give high values; triggered by carbachol at its EC20. B-score at 10 µM. 0.45% of 310,000 active;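 active means B-score, a plate-corrected calcium signal, over three deviations above library mean, with baseline fluorescence within five deviations of library mean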;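 further: RGS4 expression induced by doxycycline in cells with stable M3 receptor; B-score is computed from the integrated fluorescence ratio over baseline after carbachol; higher B-score means a larger calcium signal and so more RGS4 inhibition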
Target sequence (P49798 whole entry, looked up): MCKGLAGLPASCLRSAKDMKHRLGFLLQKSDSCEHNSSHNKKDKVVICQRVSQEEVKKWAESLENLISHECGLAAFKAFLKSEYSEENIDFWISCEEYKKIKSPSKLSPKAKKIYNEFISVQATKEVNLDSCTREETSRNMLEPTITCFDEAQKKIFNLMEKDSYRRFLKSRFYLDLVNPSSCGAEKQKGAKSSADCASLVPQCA
RGS4 act: RGS4 potentiators or activators, primary screen, cell-based, HEK293 M3R inducible RGS4, calcium flux; B-score at 10 µM; 0.92% of 310,000 active; carbachol calcium flux Fluo4; hits give low values;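 active means B-score of the integrated calcium signal more than 4 SD below the library mean, with starting fluorescence not abnormally high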;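 further: negative B-score means reduced calcium response which marks RGS4 activation or potentiation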
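Detection: kinetic calcium fluorescence imaging with Fluo4-AM dye, 2 µM / Material: HEK293 cells with stable M3R and inducible RGS4 / Schedule: recording 10 s baseline at 1 Hz, 100 s post-agonist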
The depositor's hits bear a star; i = inactive; x = no result given.

SMILES	MrgX1 ag	MrgX1 antagonist	MrgX1 PAM	RGS4 inh	RGS4 act
Oc1ccc2c3c1O[C@H]1c4oc5ccccc5c4C[C@@]4(O)[C@@H](C2)N(CC2CC2)CC[C@]314	i	i	i	i	i
O=C1C(=O)c2ccccc2-c2ccccc21	i	i	i	i	i
C=CCN1C(=O)/C(=C\c2ccc(N3CCOCC3)o2)C(=O)NC1=S	i	i	i	i	i
CC(C)(C)n1c(O)c(C=Nc2ccc3c(c2)CCC3)c(=O)[nH]c1=O	i	i	i	i	-7.11*
Cc1c(C(=O)N2CCC3(CC2)OCCO3)oc2ccc(S(=O)(=O)N3CCCCC3)cc12	i	-5.27*	i	i	i
COc1ccc(-[n+]2c(-c3ccccc3)cc(-c3ccc(C)cc3)cc2-c2ccccc2)cc1	i	-6.69*	14.3*	i	-7.55*
COc1ccc(OCC#CCN2CCC(C)CC2)cc1	i	i	i	i	i
O=C1C(=O)c2cccc3cccc1c23	26.8*	i	i	i	i
CC[N+](C)(CC)CCCOC(=O)C(O)(c1ccccc1)C1CCCCC1 (stereo unspecified)	i	i	i	i	-7.08*
Cc1cc(OC(=O)c2cccs2)c2c3c(c(=O)oc2c1)CCCC3	i	i	i	i	-7.34*
O=C(O)C1Cc2ccccc2N2CCCC12 (stereo unspecified)	i	i	i	i	i
CCOc1cccc(=NC2CCCCC2)c2c(C)n(C)c(C)c12	i	-5.99*	i	i	i
CC[N+]12CCC(CC1)C(C(O)(c1ccccc1)c1ccccc1)C2 (stereo unspecified)	i	i	i	i	-7.96*
CC(C)[N+]12CCC(CC1)C(C(O)(c1ccccc1)c1ccccc1)C2 (stereo unspecified)	i	i	i	i	-8.43*
COP(=O)(OC)C(NC(=O)C(C)(C)C)=C(Cl)Cl	i	-5.77*	i	i	i
Cc1cccc(N=Nc2ccc(N(C)C)cc2)c1	i	i	i	i	i
Cc1cc(C=C2C(=O)N(C)C(=S)N(C)C2=O)c(C)n1C1CCCCC1	47*	i	i	i	i
Cc1cc(/C=C2/C(=O)NC(=O)N(Cc3ccco3)C2=O)c(C)n1-c1ccccc1O	i	i	9.65*	i	i
COc1ccc(Cn2c(O)c(C=NCCN3CCOCC3)c(=O)[nH]c2=O)cc1	i	i	i	i	i
CCCCCCOc1ccc(CN2CCN(CCO)CC2)cc1	i	i	i	i	-7.33*
Cc1cc(C=O)c(C)n1C1CC1	i	i	i	i	i
NC(C(=O)O)c1cc(=O)[nH]o1 (stereo unspecified)	i	i	i	x	x
O=C1NC(=O)N(c2ccccc2F)C(=O)/C1=C/c1cn(CC(=O)N2CCOCC2)c2ccccc12	i	i	i	9.92*	i
CCN(CC)c1ccc(/C=N/c2sc3c(c2C#N)C2CCN3CC2)c(O)c1	i	i	16.7*	x	x
O=C1Nc2cc(C(=O)N3CCC4(CC3)OCCO4)ccc2NC1CSCc1cccc(F)c1 (stereo unspecified)	42.2*	i	i	i	i
SMILES	MrgX1 ag	MrgX1 antagonist	MrgX1 PAM	RGS4 inh	RGS4 act
Cc1ccccc1-n1c(-c2ccc([N+](=O)[O-])cc2)nc2ccccc2c1=O	i	i	i	i	-10.1*
CN1CCN(c2ccc([N+](=O)[O-])c3no[n+]([O-])c23)CC1	i	i	i	i	-8.24*
CCCCCSc1cc(O)c(C(CNC)C(C)C)cc1OC (stereo unspecified)	i	i	i	i	i
CN1C(=O)/C(=C\c2ccc(N3CCCCC3)o2)C(=O)NC1=S	28.8*	i	i	i	i
O=C(O)C(O)(c1ccccc1)C1CCCCC1 (stereo unspecified)	i	i	i	i	i
Cc1cc(OC(=O)c2ccco2)c2c3c(c(=O)oc2c1)CCCC3	i	i	i	i	i
COc1ccc(NC(=O)C2C3CCC(O3)C2C(=O)O)c(OC)c1 (stereo unspecified)	i	i	i	i	i
C[C@]12CCC3=C4CCC(=O)C=C4CC[C@H]3C1CC[C@@H]2O (stereo partly specified)	i	i	i	i	i
CCOC(=O)C1(CCc2ccccc2)CCN(Cc2csc(C(C)=O)c2)CC1	i	i	i	i	i
CCN1C[C@]2(C)CC[C@H](O)[C@]34C1[C@H](C[C@H]23)[C@@]1(O)C[C@H](OC)[C@H]2C[C@@H]4[C@@H]1C2O (stereo partly specified)	i	i	i	x	x
O=C1NC(=O)N(c2ccc(Cl)cc2)C(=O)/C1=C\c1ccc(Sc2nc3ccccc3[nH]2)o1	i	i	16.6*	i	i
CC1CCCCC1NC(=O)CNC(=S)N1CC2CC(C1)c1cccc(=O)n1C2 (stereo unspecified)	i	i	i	i	i
CC(N)Cc1cn(Cc2ccccc2)c2ccccc12 (stereo unspecified)	i	i	i	i	i
CCCCCCC(C)(C)c1ccc([C@@H]2C[C@H](O)CC[C@H]2CCCO)c(O)c1	i	i	i	x	x
Brc1ccc(-[n+]2c(-c3ccccc3)cc(-c3ccccc3)cc2-c2ccccc2)cc1	i	i	i	i	-8.58*
O=C1N[C@@H](Cc2ccccc2)C(=O)N2[C@H]1C[C@H]1c3ccccc3N(OOSc3ccccc3)[C@H]12	i	i	i	i	i
Clc1ccc(OCC#CCN2CCCCCC2)cc1	i	i	i	i	-7.02*
